Screening data: PubChem BioAssay, several laboratories
Sampled rows, rich in hits. Any-hit rate of the full collection: about 1.6%.
Rev-RRE block – HIV Rev-RRE protein-RNA interaction inhibition; P05866; inhibition, % at 8 µM; Rev peptide-RRE RNA binding, FRET; AID 704; actives 0.79% (n = 97,000);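 active = inhibition above the screen-wide mean plus 3 SD, cut at about 35% in these data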
Target sequence (P05866 whole entry, looked up): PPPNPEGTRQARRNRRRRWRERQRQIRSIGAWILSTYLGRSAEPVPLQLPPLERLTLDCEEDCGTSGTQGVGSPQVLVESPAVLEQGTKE
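assay system = Cy5-tagged RRE RNA duplex with fluorescein-tagged Rev peptide | incubation = 5 + 15 min at 25 °C | also added = labelled Rev peptide | measure = % inhibition of FRET ratio versus controls | benchmarks = DMSO wells as 0% and neomycin B wells as 100% inhibition | measured by = FRET fluorescence readout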
Mac1 fbg inh – inhibitors of human CD11b/CD18 binding to fibrinogen; K562 CD11b/CD18 adhesion to fibrinogen, ATPlite luminescence; Mn2+ added to activate the integrin; inhibition, % at 10 µM; actives 0.54% (n = 93,000); AID 1497;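 active = primary inhibition of 50% or more at 10 µM, then 40% or more on retest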
sEH inh – blocks human soluble epoxide hydrolase activity; AID 707; recombinant human sEH enzymatic activity assay; P34913; inhibition, % at 2 µM; actives 0.34% (n = 91,000); in the data active = inhibition above about 80%
Mac1 fbg enh – CD11b/CD18-fibrinogen binding enhancement | P05107+P11215 | K562 CD11b/CD18 adhesion to fibrinogen, ATPlite luminescence | activation, % at 10 µM | actives 0.07% (n = 93,000);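 active = 10 µM primary screen giving 50% or more activity, confirmed by 40% or more on retest at that dose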
sEH act – activators of human soluble epoxide hydrolase; P34913; purified human sEH enzymatic activity, activator screen; activation, % at 2 µM; actives 0.04% (n = 91,000); AID 717; in the data active = activation above about 37%
Smad3 FoxH1 inh – inhibitors of human Smad3 transcription factor binding; P84022; TR-FRET Smad3/Dy647-FoxH1 peptide binding, europium anti-His; inhibition, % at 25 µM; actives 0.29% (n = 88,000); AID 630;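 active = compounds that reduce the energy-transfer binding signal between the protein and its labelled peptide by more than half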
Target sequence (P84022 whole entry, looked up): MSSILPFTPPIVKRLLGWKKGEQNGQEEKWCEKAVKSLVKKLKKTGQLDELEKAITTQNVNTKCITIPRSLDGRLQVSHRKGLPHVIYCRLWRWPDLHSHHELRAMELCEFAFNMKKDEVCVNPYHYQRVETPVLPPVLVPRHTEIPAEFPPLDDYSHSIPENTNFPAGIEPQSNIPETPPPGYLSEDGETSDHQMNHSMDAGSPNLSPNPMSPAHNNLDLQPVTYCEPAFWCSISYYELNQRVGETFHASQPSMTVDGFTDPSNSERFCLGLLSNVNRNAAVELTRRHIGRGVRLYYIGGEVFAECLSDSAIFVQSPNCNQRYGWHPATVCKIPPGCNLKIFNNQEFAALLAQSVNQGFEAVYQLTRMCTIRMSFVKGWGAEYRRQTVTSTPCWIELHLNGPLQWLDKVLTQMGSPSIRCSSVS
Hits are given with their value; – = inactive; · = no result given; [ ] = another dose, or the depositor's remark.

SMILES | Rev-RRE block | Mac1 fbg inh | sEH inh | Mac1 fbg enh | sEH act | Smad3 FoxH1 inh
CC12CCC(=O)C=C1CCC1C2CCC2(C)C(O)CCC12 (stereo not given) | · | – | · | – | · | –
CN1CCc2nc(N)c(C#N)c(-c3ccccc3)c2C1 | 46 | – | – | – | – | ·
CCN(CC)c1ccc(/C=C2/C(=O)NC(=O)N(CC3CCCO3)C2=O)cc1 (stereo not given) | 89[fluorescence artefact?] | · | – | · | – | ·
CN1C(=O)C(=Cc2ccc(N3CCCCCC3)o2)C(=O)N(C)C1=S | 124[fluorescence artefact?] | · | – | · | – | ·
CCCCn1c(N)c(C(=O)NCCN2CCOCC2)c2nc3ccccc3nc21 | – | – | – | – | – | –
CCCOC(=O)[C@H]1[C@@H](C(=O)O)[C@H]2CC[C@@H]1O2 | · | · | · | · | · | –
CC(C)[C@]1(O)[C@@H](OC(=O)c2ccc[nH]2)[C@@]2(O)[C@@]3(C)C[C@]4(O)O[C@@]5([C@H](O)[C@@H](C)CC[C@@]35O)[C@@]2(O)[C@@]41C | · | · | · | · | · | –
COC(=O)[C@@H]1[C@@H](C(=O)OC)C2(c3ccccc3-c3ccccc32)N(c2ccc(Cl)cc2)N1C#N | – | · | – | · | – | –
O=C(O)C[C@@H]1NCc2cc3ccccc3nc21 | · | · | · | · | · | 51
COC(=O)[C@@H]1C(=O)[C@H](C(=O)OC)[C@@H]2CC[C@H]1N2C | · | · | · | · | · | –
C[C@@]12CC[C@@H]3[C@H](CCC4=CC(=O)CC[C@H]43)[C@H]1CC[C@H]2OC1(O)C(=O)c2ccccc2C1=O | · | · | · | · | · | 54
C=CCn1c(O)c(C=Nc2ccc(N(CC)CC)cc2)c(=O)[nH]c1=O | 56 | – | – | – | – | –
O=C(O)c1cc[c]([Hg][S]c2ncnc3nc[nH]c23)cc1 | · | · | · | · | · | –
Cc1cc2c(C(F)(F)F)cc(=O)oc2c2c1NCCC2 | 130[fluorescence artefact?] | · | – | · | – | –
Nc1ccccc1O.O.O=C(O)[C@H]1[O][Sb][O][C@H]1C(=O)O | · | · | · | · | · | –
CC(C)(C)OC(=O)c1c(N)n(Cc2ccco2)c2nc3ccccc3nc12 | – | – | – | – | – | –
C[C@]12Cc3cnc(-c4ccccc4)nc3C[C@@H]1CC[C@H]1[C@H]2CC[C@@]2(C)[C@H]1CC[C@]2(C)O | · | · | · | · | · | –
CCC(C)NC(=O)c1c(N)n(CCCOC)c2nc3ccccc3nc12 (stereo not given) | – | – | – | – | – | 52
Cn1nc(-c2ccc(OCC(=O)N3CCN(Cc4ccccc4)CC3)cc2)c2ccccc2c1=O | – | 71 | – | – | – | –
O=S(=O)(NCCO)c1cc[c]([Sb](=[O])([OH])[OH])cc1 | · | · | · | · | · | –
CCCCN1C(=O)/C(=C/c2ccc(N(C)C)cc2)C(=O)N(Cc2ccco2)C1=O | 53 | · | – | · | – | ·
CCN(CC)c1ccc(N=Cc2c(O)n(-c3ccc(OC)cc3)c(=O)[nH]c2=O)cc1 | 72 | – | – | – | – | –
N#CS.N=C=S.N=C=S.[Cu].[NH2-].[NH2-].[NH2-].[NH2-].c1ccc2ncccc2c1 | · | · | · | · | · | 63
COc1cc2c3cc1Oc1c(O)c(OC)cc4c1[C@@H](Cc1ccc(cc1)Oc1cc(ccc1O)C[C@@H]3N(C)CC2)N(C)CC4 | · | · | · | · | · | 59
O=c1[nH]c(CN2CC=C(c3ccccc3)CC2)nc2cc(C(F)(F)F)ccc12 | 45 | – | – | – | – | –
SMILES | Rev-RRE block | Mac1 fbg inh | sEH inh | Mac1 fbg enh | sEH act | Smad3 FoxH1 inh
O=c1cc(C(F)(F)F)c2cc3c4c(c2o1)CCCN4CCC3 | 132[fluorescence artefact?] | – | – | – | – | –
C[C@@]12CN(CC[N+](C)(C)C)C[C@]1(C)[C@H]1CC[C@@H]2O1 | · | · | · | · | · | –
Nc1c(C(=O)NCCN2CCOCC2)c2nc3ccccc3nc2n1Cc1ccco1 | 45 | – | – | – | – | –
CC(C)NS(=O)(=O)c1ccc(OCC(=O)N2CCN(C)CC2)cc1 | – | – | – | – | – | –
O=S(=O)(Nc1nccs1)c1ccc([As](=O)(O)O)cc1 | · | · | · | · | · | 102
CCCCC[CH2][Hg][n+]1c[nH]c2nc(N)[nH]c(=S)c21 | · | · | · | · | · | –
CCN(CC)P(=O)(NC(=O)C(Cl)(Cl)Cl)N(CC)CC.[Cl-].[Cl-].[Cl-].[Nd+3] | – | – | – | – | – | 67[fluorescence artefact?]
NNc1c(C(N)=O)c2c(N)ncnc2n1[C@H]1O[C@H](CO)[C@@H](O)[C@@H]1O | · | · | · | · | · | –
C1=C(c2c[nH]c3ccccc23)CCNC1 | 99[fluorescence artefact?] | – | – | – | – | –
COc1ccc2nc(/N=C/c3c(O)n(-c4cccc(Cl)c4)c(=O)[nH]c3=O)sc2c1 | 36 | · | – | · | – | ·
CC(=O)OC1=CC2=CC[C@H]3[C@@H]4CCC(=O)[C@@]4(C)CC(=O)[C@]3(S)[C@]2(C)CC1 | · | · | · | · | · | –
CCN(CC)c1ccc(N=Cc2c(O)n(CCC3=CCCCC3)c(=O)[nH]c2=O)cc1 | 42 | – | – | – | – | –
C[C@]12CC[C@H](O)C[C@@H]1CC[C@H]1[C@H]2CC[C@]2(C)[C@@H]1CC[C@H]2C(=O)C[C@H](O)C(F)(F)F | · | · | · | · | · | –
O=C1NC(=O)N(CCC2=CCCCC2)C(=O)/C1=C/c1ccc(O)cc1 | · | – | · | – | · | ·
O=C1NC(=O)N(c2ccc3c(c2)OCO3)C(=O)/C1=C\c1ccc(N2CCCCC2)o1 | · | – | · | – | · | ·
CC[C@H]1CN2CCc3cc(OC)c(OC)cc3[C@@H]2C[C@@H]1C[C@H]1NCCc2c1[nH]c1ccc(O)cc21 | · | · | · | · | · | –
C[n+]1c(/C=C/c2ccc(O)c3ncccc23)[se]c2ccccc21 | · | · | · | · | · | –
C[N+]1([O-])[C@@H]2CC(OC(=O)[C@@H](CO)c3ccccc3)C[C@H]1[C@H]1O[C@H]12 (stereo not given in full) | · | · | · | · | · | –
C[C@@H]1[C@H]2C=C[C@@H]1[C@H](c1c3ccc(=O)c(O)c-3oc3c(O)c(O)ccc13)[C@@H]2C(=O)O | · | · | · | · | · | 102
Cc1ccccc1-n1c(O)c(C=Nc2ccc(N(C)C)cc2)c(=O)[nH]c1=O | 41 | – | – | – | – | –
CC(Cc1ccccc1)NC(=O)NC(C)Cc1ccccc1 (stereo not given) | – | – | 98 | – | – | –
CCOC(=O)c1c(N)n(CCN2CCCCC2)c2nc3ccccc3nc12 | 38 | – | – | – | – | –
COCCNC(=O)c1c(NC(=O)c2ccco2)n(Cc2ccccc2)c2nc3ccccc3nc12 | – | – | – | – | – | –
O=C(O)[C@@H](O)[C@@H](O)[C@@H]1[O][Sb][O][C@@H]1CO | · | · | · | · | · | –
CN1CCN(C(=O)COc2ccc(-c3nc4ccccc4s3)cc2)CC1 | – | 93 | – | – | – | –
C=CCn1c(O)c(C=NCCN(C)C)c(=O)[nH]c1=O | 38 | – | – | – | – | –
Cc1cccc(N=Cc2c(O)n(-c3ccccc3C)c(=O)[nH]c2=O)c1 | – | – | – | – | – | –
